Experiment [1] concerns the target T1, Polyunsaturated fatty acid 5-lipoxygenase (Rattus norvegicus) (UniProt P12527).
T1 sequence (whole entry): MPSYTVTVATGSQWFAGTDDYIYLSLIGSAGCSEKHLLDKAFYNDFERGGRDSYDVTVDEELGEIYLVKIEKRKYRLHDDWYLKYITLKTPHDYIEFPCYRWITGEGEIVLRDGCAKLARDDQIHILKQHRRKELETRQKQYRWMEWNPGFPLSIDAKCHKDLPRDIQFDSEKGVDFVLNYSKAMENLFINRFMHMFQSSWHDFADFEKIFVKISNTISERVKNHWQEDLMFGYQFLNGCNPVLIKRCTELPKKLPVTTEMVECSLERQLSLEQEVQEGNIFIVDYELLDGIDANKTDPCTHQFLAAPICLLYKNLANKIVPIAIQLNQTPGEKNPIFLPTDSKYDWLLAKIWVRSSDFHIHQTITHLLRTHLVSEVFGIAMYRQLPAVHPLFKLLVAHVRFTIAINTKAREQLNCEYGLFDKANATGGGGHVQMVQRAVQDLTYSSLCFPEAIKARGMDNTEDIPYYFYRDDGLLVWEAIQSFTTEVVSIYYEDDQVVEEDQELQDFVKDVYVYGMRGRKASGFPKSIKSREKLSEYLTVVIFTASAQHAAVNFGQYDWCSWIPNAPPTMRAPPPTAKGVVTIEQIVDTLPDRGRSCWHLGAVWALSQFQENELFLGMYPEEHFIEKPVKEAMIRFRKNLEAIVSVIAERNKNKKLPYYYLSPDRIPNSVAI
Kind of experiment: The compound was tested for the in vitro inhibition of 5-lipoxygenase (5-lo) from the 20000 g supernatant of RBI-1 cells; NS indicates nonsignificant inhibition at 32 uM concentration. Type of experiment: cell-based. The gist of the method:
(§1)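 20000g supernatant of homogenized RBL-1 cells (7.5 × 10⁶ cell equiv/mL) preincubated 20 min at 37 °C with inhibitor or 2% Me₂SO vehicle in pH 6.8 BES/PIPES buffer with EDTA, NaCl, 0.7 mM CaCl₂. Reaction started with 66 μM [¹⁴C]arachidonic acid. [¹⁴C]-5-HETE counted by scintillation, corrected for [³H]-5-HETE recovery.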

Experiment [2] deals with T2, Polyunsaturated fatty acid 5-lipoxygenase (Rattus norvegicus, UniProt P12527).
T2 sequence (P12527 whole entry): T1 sequence (whole entry)
The experiment is described as follows: In vitro inhibition of 5-lipoxygenase (5-lo) from the 20000 g supernatant of RBI-1 cells. The class given is cell-based.

The target of experiment [3] is T2, Polyunsaturated fatty acid 5-lipoxygenase. The experiment is described as follows: Inhibition of 5-lipoxygenase (5-lo) in intact rat polymorphonuclear leukocyte RPMNL. The gist of the method:
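Pleural PMNL from carrageenan-injected male Sprague-Dawley rats (200-250 g). Erythrocytes lysed with water, cells washed and held in HEPES/Earle's salts pH 7.0 with 1 mg/mL BSA. 5×10^6 cells preincubated 15 min at 37 °C with compound or DMSO (final 2%). Stimulated with A23187 (final 8.3 μM) for 10 min, stopped on ice. Methanol extracts assayed for LTB₄ by HPLC.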

In experiment [4] the target is T1, Polyunsaturated fatty acid 5-lipoxygenase (Rattus norvegicus). Kind of experiment: The compound was tested for the in vitro inhibition of 5-lipoxygenase (5-lo) from the 20000 g supernatant of RBI-1 cells at a concentration of 30 uM. Type of experiment: cell-based. The gist of the method:
as §1

Experiment [5] has the same target. Kind of experiment: The compound was tested for the in vitro inhibition of 5-lipoxygenase from the 20000 g supernatant of RBI-1 cells; NS indicates nonsignificant inhibition at 32 uM concentration. Type of experiment: cell-based. The method, boiled down: as §1
In experiment [6] the target is T3, Polyunsaturated fatty acid 5-lipoxygenase (Homo sapiens, UniProt P09917).
T3 sequence (P09917 whole entry): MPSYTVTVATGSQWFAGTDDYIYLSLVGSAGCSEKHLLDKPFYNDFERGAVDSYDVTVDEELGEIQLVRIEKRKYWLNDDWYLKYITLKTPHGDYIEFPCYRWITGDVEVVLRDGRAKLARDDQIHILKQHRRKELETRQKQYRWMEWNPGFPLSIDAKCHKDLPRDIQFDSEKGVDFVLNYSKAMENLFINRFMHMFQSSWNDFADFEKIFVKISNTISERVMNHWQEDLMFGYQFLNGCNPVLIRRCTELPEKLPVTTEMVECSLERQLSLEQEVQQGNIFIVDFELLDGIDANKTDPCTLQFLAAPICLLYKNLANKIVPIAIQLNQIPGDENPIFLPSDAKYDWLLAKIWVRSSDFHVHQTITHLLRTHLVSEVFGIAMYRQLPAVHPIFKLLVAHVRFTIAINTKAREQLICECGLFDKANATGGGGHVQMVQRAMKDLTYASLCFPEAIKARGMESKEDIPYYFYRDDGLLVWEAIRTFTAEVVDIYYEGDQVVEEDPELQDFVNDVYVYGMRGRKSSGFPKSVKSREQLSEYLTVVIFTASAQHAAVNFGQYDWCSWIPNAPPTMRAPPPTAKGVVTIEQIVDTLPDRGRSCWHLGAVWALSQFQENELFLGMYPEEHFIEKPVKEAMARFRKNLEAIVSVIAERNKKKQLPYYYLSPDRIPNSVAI
The experiment is described as follows: The compound was tested for the inhibition of 5-lipoxygenase (5-lo) in human whole blood (HWBL). Type of experiment: tissue-based. The gist of the method: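 Heparinized (20 units/mL) human blood preincubated 15 min at 37 °C with compound or vehicle. Challenged with A23187 in DMSO (final 50 μM) for 30 min, then chilled and centrifuged. Plasma extracted with 4 volumes methanol for at least 2 h at 3 °C. LTB₄ measured by RIA or EIA.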

Experiment [7] deals with T4, Arachidonate 12-lipoxygenase (Rattus norvegicus) (UniProt Q02759).
T4 sequence (whole entry): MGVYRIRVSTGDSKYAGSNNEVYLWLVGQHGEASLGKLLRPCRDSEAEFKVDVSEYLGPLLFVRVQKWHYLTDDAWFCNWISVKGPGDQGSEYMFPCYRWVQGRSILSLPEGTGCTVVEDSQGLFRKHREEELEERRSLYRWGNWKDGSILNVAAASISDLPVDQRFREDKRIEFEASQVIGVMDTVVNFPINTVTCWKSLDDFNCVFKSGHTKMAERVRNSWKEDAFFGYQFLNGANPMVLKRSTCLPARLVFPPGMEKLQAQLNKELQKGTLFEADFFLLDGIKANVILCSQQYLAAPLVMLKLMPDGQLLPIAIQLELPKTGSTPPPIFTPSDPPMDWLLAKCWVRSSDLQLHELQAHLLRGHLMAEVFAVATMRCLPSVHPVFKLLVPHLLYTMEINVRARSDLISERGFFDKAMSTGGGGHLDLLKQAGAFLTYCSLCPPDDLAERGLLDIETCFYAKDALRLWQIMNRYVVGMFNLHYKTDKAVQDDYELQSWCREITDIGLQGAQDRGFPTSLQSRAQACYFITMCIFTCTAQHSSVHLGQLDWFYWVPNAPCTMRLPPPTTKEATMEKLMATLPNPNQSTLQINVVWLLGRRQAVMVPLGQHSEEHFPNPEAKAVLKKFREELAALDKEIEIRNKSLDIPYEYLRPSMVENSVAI
Kind of experiment: The compound was tested for the in vitro inhibition of platelet 12-lipoxygenase at a concentration of 100 uM.

Experiment [8] relates to 15-lipoxygenase (Glycine max). The experiment is described as follows: The compound was tested for the in vitro inhibition of 15-lipoxygenase of soybean at a concentration of 100 uM. To be noted: at 100 µM.
Experiment [9] deals with cyclooxygenase (Ovis aries). Kind of experiment: The compound was tested for the in vitro inhibition of Prostaglandin G/H synthase of sheep seminal vesicle at a concentration of 100 uM.

pIC50: −log10 of the molar value. Activity calls are given as the source filed them. The calls are words filed in the database; no cut-off is given here.

Usually inhibition stands for the percentage by which the read-out fell short of the control. As for `CCOC(=O)c1nc(O)c(C)s1`, in experiment [1], the inhibition result is “inactive”.
By pIC50 is commonly meant the IC50 on a negative log10 scale, so that one unit is a factor of ten. With `CC(=O)Oc1nc(-c2ccc(-c3ccccc3)cc2)sc1-c1ccccc1`, the negative logarithm of the IC50 (pIC50) was 5.85 in [2] and 6.05 in experiment [3].
Consider `Cc1sc(-c2ccncc2)nc1O`, for which the pIC50 in [2] is 4.85.
With `Cc1sc(C(=O)O)nc1O`, in experiment [1], the inhibition result was “inactive”.
Consider `CCCCc1sc(-c2ccccc2)nc1OC(C)=O`, for which the pIC50 in experiment [3] is 6.30.
`CC(=O)c1ccc(-c2nc(O)c(C)s2)cc1` had a pIC50 in [2] of 5.85.
On to `CCOC(=O)c1sc(-c2ccccc2)nc1O`, for which, in experiment [4], the inhibition was determined as 17%.
The compound `CCCCCC/C(O)=C\C/C=C\C/C=C\C=C\CCCCC(=O)O` showed a pIC50 in [2] of 5.14.
For `COc1nc(-c2ccccc2)sc1-c1ccccc1`, the inhibition entry in [1] was “inactive”.
Turning to `CCCc1sc(-c2ccccc2)nc1OS(C)(=O)=O`, in [1], the inhibition entry is “inactive”.
The compound `Cc1ccc(-c2nc(O)c(C)s2)cc1` gave a pIC50 in experiment [3] of 5.92.
Compound `Cc1sc(-c2cnc3ccccc3c2)nc1O` gave a pIC50 in experiment [2] of 4.80.
The same measure, in the same setting: to `Cc1sc(-c2cccs2)nc1O` belongs 5.85.
As to `CCCc1sc(-c2ccccc2)nc1OC(C)=O`, the pIC50 was 6.28 in experiment [2] and 6.18 in experiment [3].
Consider `Cc1nc(O)c(C)s1`, for which the inhibition entry in experiment [5] was “inactive”.
On to `CCCc1sc(-c2ccccc2)nc1OC(=O)NC`, for which the pIC50 was 5.29 in [6], 5.06 in experiment [2] and 6.40 in experiment [3].
Compound `CCCCc1sc(-c2ccccc2)nc1O` gave a pIC50 in [2] of 4.74.
Same read-out and setting: to `O=C(O)c1ccc(-c2nc(O)c(-c3ccccc3)s2)cc1` belongs 5.92.
`Cc1sc(NN)nc1O`: the inhibition result in experiment [5] was “inactive”.
`CCCc1sc(-c2ccccc2)nc1OC(=O)OCc1ccccc1`: the pIC50 in [2] was 5.55; in experiment [3] it was 5.92.
In experiment [2], `CCCCC(=O)Oc1nc(-c2ccccc2)sc1-c1ccccc1` gave a negative logarithm of the IC50 (pIC50) of 5.04.
With `Oc1nc(-c2ccc(F)cc2)sc1-c1ccccc1`, the inhibition in experiment [7] was found to be 0%; in [8], 16%; in experiment [9], 20%. Besides, the pIC50 in experiment [6] was 6.33; in experiment [2], 6.30.
With `COc1ccc(-c2nc(O)c(C)s2)cc1`, the negative logarithm of the IC50 (pIC50) in experiment [2] was 5.96.
The same measure, in the same setting: as for `CC(=O)Oc1nc(-c2ccc(C(=O)O)cc2)sc1C`, the figure is 4.85; as for `Cc1sc(-c2ccc(N)cc2)nc1O`, 4.82; as for `Cc1sc(-c2ccc([N+](=O)[O-])cc2)nc1O`, 5.80.
For the compound `CCOC(=O)Cc1nc(O)c(C)s1`, in experiment [1], the inhibition entry is “inactive”.
As to `CCCc1sc(-c2ccccc2)nc1OC(=O)OCC`, the pIC50 is 5.35 in [6] and 6.15 in [3].
In experiment [4], `Cc1sc(-c2ccc(-c3ccccc3)cc2)nc1O` registered an inhibition of 40%.
In turn, `Cc1sc(-c2ccccn2)nc1O` gave a pIC50 in experiment [2] of 5.68.
Compound `O=C(O)Cc1sc(-c2ccccc2)nc1O` yielded an inhibition in experiment [4] of 24%.
In experiment [2], `Oc1sc(-c2ccccc2)nc1-c1ccccc1` had a pIC50 of 5.16.
In experiment [3], `COC(=O)Cc1sc(-c2ccccc2)nc1O` showed a pIC50 of 5.68.
Regarding `Cc1sc(-c2ccc(C(N)=O)cc2)nc1O`, the pIC50 in experiment [2] was 5.32.
The same measure, in the same setting: as for `CCCCC/C=C/C/C=C/C/C=C/C/C=C/CCCC(=O)NO`, the figure is 5.66.
Turning to `CCCCNC(=O)Oc1nc(-c2ccccc2)sc1CCC`, the pIC50 was 5.26 in experiment [6], 4.62 in [2] and 6.10 in experiment [3].
Consider `Cc1nc(O)c(-c2ccccc2)s1`, for which the figures for the pIC50 in experiment [6] and in [2] were 5.29 and 6.15, respectively.
With `Nc1nc(-c2ccccc2)sc1-c1ccccc1`, the inhibition result in experiment [1] is “inactive”.
`Cc1sc(N)nc1O`: the inhibition result in [5] was “inactive”.
In turn, `Cc1sc(-c2ccc(S(N)(=O)=O)cc2)nc1O` showed a pIC50 in experiment [2] of 5.66.
In the case of `Cc1ccc(-c2nc(O)c(-c3ccccc3)s2)cc1`, the pIC50 in experiment [6] was 6.13; in experiment [2], 6.10.
As to `COc1ccc(-c2nc(O)c(-c3ccccc3)s2)cc1`, the inhibition in experiment [7] was found to be 6%; in [8], 22%; in experiment [9], 25%. Besides, the values for the pIC50 in [6], in experiment [2] and in experiment [3] were 5.62, 6.43 and 6.35, respectively.
Turning to `Oc1nc(-c2ccccc2)sc1CCc1ccccc1`, the inhibition in experiment [7] was determined as 3%; in [8] it was 34%; in [9], 11%.
In experiment [2], `Oc1nc(-c2ccncc2)sc1-c1ccccc1` showed a pIC50 of 6.27.
On to `CC(=O)Oc1nc(-c2ccccc2)sc1-c1ccccc1`, for which the pIC50 in experiment [6] is 6.35; in [2], 6.40.
In experiment [2], `Cc1sc(-c2ccc(C(F)(F)F)cc2)nc1O` showed a pIC50 of 5.60.
`CCCc1sc(-c2ccccc2)nc1OC(=O)Nc1ccccc1`: the negative-log IC50 (pIC50) in experiment [2] is 6.34; in experiment [3], 6.00.
For the compound `Cc1sc(-c2ccc(SC(F)(F)F)cc2)nc1O`, in [2], the pIC50 is 5.57.
Same read-out and setting: to `Oc1nc(-c2ccc(-c3ccccc3)cc2)sc1-c1ccccc1` belongs 5.66.
Consider `CCCCCC(=O)Oc1nc(-c2ccccc2)sc1-c1ccccc1`, for which the results for the pIC50 in experiment [2] and in experiment [3] were 5.89 and 6.30, respectively.
In the case of `Cc1sc(-c2ccco2)nc1O`, the pIC50 in experiment [2] is 5.62.
On to `Oc1nc(-c2cccnc2)sc1-c1ccccc1`, for which the figures for the pIC50 in experiment [6] and in experiment [2] were 5.54 and 5.96, respectively.
`Cc1sc(-c2ccc(C(=O)O)cc2)nc1O` gave a pIC50 in [2] of 4.52.
On the same count and under the same terms, to `Cc1sc(-c2cc[nH]n2)nc1O` belongs 4.51.

Values taken from ChEMBL document CHEMBL1125582, “4-hydroxythiazole inhibitors of 5-lipoxygenase” (J Med Chem, 1991).
